Results on one compound are retold here after ChEMBL document CHEMBL4480455, “Anti-inflammatory Property of Imperatorin on Alveolar Macrophages and Inflammatory Lung Injury” (J Nat Prod, 2019).

The source made the active and inactive calls. No cut-off for these calls is given here.

Data set [1] has as its target Tyrosine-protein kinase JAK1 (Mus musculus) (UniProt P52332). Nature of the data set: Inhibition of zymosan-induced JAK1 phosphorylation in mouse MHS cells assessed as phosphorylated JAK1 level at 1.5 ug/ml by Western blot analysis relative to tubulin (reference value: 2.2). In kind it is cell-based. In outline:
(§1)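 MH-S cells pretreated, then stimulated with zymosan 10 μg/mL. Phospho-JAK1 (Y1022/1023), phospho-STAT3 (Y705) and phospho-IKKα/β detected by Western blot against total protein and tubulin. Zymosan time course 1–30 min for JAK1/STAT3 and 1–60 min for IKK. Normalized to control; mean ± SD, n≥3.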

Data set [2] has as its target Signal transducer and activator of transcription 3 (Mus musculus) (UniProt P42227). Description: Inhibition of zymosan-induced STAT3 phosphorylation in mouse MHS cells preincubated for 30 mins followed by zymosan challenge and measured after 6 to 24 hrs by Western blot analysis. In kind it is cell-based.
The species entered for data set [3] is Mus musculus. Nature of the data set: Antiinflammatory activity in mouse MHS cells assessed as reduction in zymosan-induced COX2 protein expression preincubated for 30 mins followed by zymosan challenge and measured after 6 to 24 hrs by Western blotting analysis. In kind it is functional, cell-based.
The nature of data set [4]: Effect on nitrite level in mouse MHS cells at 1.5 to 15 ug/ml after 30 mins by Griess assay. The data set is classed as ADME, cell-based. As to conditions: 0.5 h.
For data set [5], the system named is Mus musculus. Description: Antiinflammatory activity in zymosan induced C57BL/6 mouse model of lung injury assessed as reduction in total protein level in BALF at 4 mg/kg, ip pretreated for 3 days followed by zymosan challenge and measured after 24 hrs. The data set is classed as functional, organism-based. In short, it runs like this:
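Male C57BL/6 mice, 25–30 g. Dosed i.p. daily for 3 days, then zymosan 4 mg/kg in 40 μL saline given by intratracheal instillation. After 24 h, BALF collected with five 0.2 mL PBS washes and centrifuged. Supernatant assayed for PGE2 and total protein. Cells counted by hemocytometer, and ≥300 cells on stained smears scored for differential counts. Left lung weighed, dried at 48 °C for 48 h, reweighed for wet/dry ratio.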

Data set [6] is filed under the species Mus musculus. Nature of the data set: Antiinflammatory activity in mouse MHS cells assessed as reduction in zymosan-induced iNOS protein expression preincubated for 30 mins followed by zymosan challenge and measured after 6 to 24 hrs by Western blotting analysis. In kind it is functional, cell-based.
The species entered for data set [7] is Mus musculus. Nature of the data set: Antiinflammatory activity in mouse MHS cells assessed as reduction in zymosan-induced IL-6 mRNA expression preincubated for 30 mins followed by zymosan challenge and measured after 6 to 24 hrs by TRIzol reagent based qRT-PCR analysis. The data set is classed as functional, cell-based. In short, it runs like this: (§2)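 MH-S alveolar macrophages grown in RPMI 1640 with 10% FBS at 37 °C and 5% CO2. Cells pretreated for 30 min, then given zymosan 10 μg/mL for 6 h. mRNA measured by SYBR Green real-time PCR (95 °C 10 min; 42 cycles of 95 °C 10 s, 60 °C 60 s) with actin as reference. Normalized to control; mean ± SD, n≥3.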

The species entered for data set [8] is Mus musculus. Description: Antiinflammatory activity in mouse MHS cells assessed as reduction in zymosan-induced IL-6 protein expression at 1.5 to 15 ug/ml preincubated for 30 mins followed by zymosan challenge and measured after 6 to 24 hrs. The data set is classed as functional, cell-based. In outline: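 MH-S cells pretreated for 30 min, then given zymosan 10 μg/mL for 24 h. IL-6 and TNFα protein in culture supernatant assessed by cytokine array. Values normalized to control; mean ± SD, n≥3.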

Data set [9] in a line: Effect on PGE2 level in mouse MHS cells at 1.5 to 15 ug/ml after 30 mins. As to conditions: 0.5 h.
The species entered for data set [10] is Mus musculus. Description: Antiinflammatory activity in mouse MHS cells assessed as reduction in zymosan-induced PGE2 production at 1.5 to 15 ug/ml preincubated for 30 mins followed by zymosan challenge and measured after 6 to 24 hrs by ELISA. The data set is classed as functional, cell-based. In short, it runs like this: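 MH-S cells pretreated for 30 min, then given zymosan 10 μg/mL for 24 h. Supernatant PGE2 measured by competitive ELISA: acetylcholinesterase tracer plus monoclonal antibody, 4 °C for 18 h, Ellman's reagent development, absorbance at 405 nm. Mean ± SD, n≥3.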

For data set [11], the species on record is Mus musculus. Nature of the data set: Antiinflammatory activity in mouse MHS cells assessed as reduction in zymosan-induced COX2 mRNA expression preincubated for 30 mins followed by zymosan challenge and measured after 6 to 24 hrs by TRIzol reagent based qRT-PCR analysis. In kind it is functional, cell-based. In outline: as §2
Data set [12] can be described thus: Antiinflammatory activity in mouse MHS cells assessed as reduction in zymosan-induced iNOS protein expression at 1.5 ug/ml preincubated for 30 mins followed by zymosan challenge and measured after 6 to 24 hrs by Western blotting analysis relative to control (reference value: 2.93 +/- 0.84). The data set is classed as functional.
In data set [13] the test system is Mus musculus. Description: Antiinflammatory activity in zymosan induced C57BL/6 mouse model of lung injury assessed as reduction in immune cell infiltration at 4 mg/kg, ip pretreated for 3 days followed by zymosan challenge and measured after 24 hrs by H and E staining based microscopic analysis. In kind it is functional, organism-based. In outline:
(§3)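 Male C57BL/6 mice dosed i.p. for 3 days, then given zymosan (4 mg/kg, i.t.) or saline. Lungs harvested 24 h later. Right lung fixed in 10% formalin, embedded in paraffin, cut into 5 μm sections, stained with H&E or Masson's trichrome and examined by microscopy. Collagen also measured by hydroxyproline assay on lung lysates. Mean ± SD, n≥4.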

The target of data set [14] is Signal transducer and activator of transcription 3 (Mus musculus) (UniProt P42227). Nature of the data set: Inhibition of zymosan-induced STAT3 phosphorylation in mouse MHS cells assessed as phosphorylated STAT3 level at 1.5 ug/ml by Western blot analysis relative to tubulin (reference value: 2.1). The data set is classed as cell-based. In short, it runs like this:
as §1

Data set [15] in a line: Antiinflammatory activity in mouse MHS cells assessed as reduction in zymosan-induced COX2 protein expression at 1.5 ug/ml preincubated for 30 mins followed by zymosan challenge and measured after 6 to 24 hrs by Western blotting analysis relative to control (reference value: 2.2 +/- 1.8). The data set is classed as functional.
The nature of data set [16]: Effect on iNOS protein expression in mouse MHS cells at 15 ug/ml after 30 mins by Western blotting analysis relative to tubulin (reference value: 1). The data set is classed as ADME, cell-based. As to conditions: 0.5 h.
Data set [17] deals with T1, I-kappa-B kinase (Mus musculus) (UniProt Q60680+O88351+O88522). Nature of the data set: Inhibition of zymosan-induced IKK phosphorylation in mouse MHS cells assessed as phosphorylated IKK level at 1.5 ug/ml by Western blot analysis relative to tubulin (reference value: 1.8). The data set is classed as cell-based. In outline: as §1
Data set [18] concerns Mus musculus. Nature of the data set: Antiinflammatory activity in zymosan induced C57BL/6 mouse model of lung injury assessed as reduction in hypertrophic smooth muscle cells at 4 mg/kg, ip pretreated for 3 days followed by zymosan challenge and measured after 24 hrs by H and E staining based microscopic analysis. The data set is classed as functional, organism-based. In short, it runs like this:
as §3

Data set [19] has as its target T1, I-kappa-B kinase (Mus musculus). Nature of the data set: Inhibition of zymosan-induced IKK phosphorylation in mouse MHS cells assessed as phosphorylated IKK level at 15 ug/ml by Western blot analysis relative to tubulin (reference value: 1.8). The data set is classed as cell-based. In outline: as §1
In data set [20] the test system is Mus musculus. Description: Antiinflammatory activity in zymosan induced C57BL/6 mouse model of lung injury assessed as reduction in thinkened basement membrane at 4 mg/kg, ip pretreated for 3 days followed by zymosan challenge and measured after 24 hrs by H and E staining based microscopic analysis. The data set is classed as functional, organism-based. In short, it runs like this: as §3

For data set [21], the system named is Mus musculus. Description: Effect on morphological changes in lungs of C57BL/6 mouse at 4 mg/kg, ip administered for 3 days by H and E staining based microscopic analysis. The data set is classed as ADME, organism-based. As to conditions: in vivo, 72 h. In short, it runs like this:
as §3

Data set [22] in a line: Effect on COX2 protein expression in mouse MHS cells at 15 ug/ml after 30 mins by Western blotting analysis relative to tubulin (reference value: 1). As to conditions: 0.5 h. In kind it is ADME, cell-based.

Chain of Signal transducer and activator of transcription 3 (Mus musculus) (P42227 whole entry): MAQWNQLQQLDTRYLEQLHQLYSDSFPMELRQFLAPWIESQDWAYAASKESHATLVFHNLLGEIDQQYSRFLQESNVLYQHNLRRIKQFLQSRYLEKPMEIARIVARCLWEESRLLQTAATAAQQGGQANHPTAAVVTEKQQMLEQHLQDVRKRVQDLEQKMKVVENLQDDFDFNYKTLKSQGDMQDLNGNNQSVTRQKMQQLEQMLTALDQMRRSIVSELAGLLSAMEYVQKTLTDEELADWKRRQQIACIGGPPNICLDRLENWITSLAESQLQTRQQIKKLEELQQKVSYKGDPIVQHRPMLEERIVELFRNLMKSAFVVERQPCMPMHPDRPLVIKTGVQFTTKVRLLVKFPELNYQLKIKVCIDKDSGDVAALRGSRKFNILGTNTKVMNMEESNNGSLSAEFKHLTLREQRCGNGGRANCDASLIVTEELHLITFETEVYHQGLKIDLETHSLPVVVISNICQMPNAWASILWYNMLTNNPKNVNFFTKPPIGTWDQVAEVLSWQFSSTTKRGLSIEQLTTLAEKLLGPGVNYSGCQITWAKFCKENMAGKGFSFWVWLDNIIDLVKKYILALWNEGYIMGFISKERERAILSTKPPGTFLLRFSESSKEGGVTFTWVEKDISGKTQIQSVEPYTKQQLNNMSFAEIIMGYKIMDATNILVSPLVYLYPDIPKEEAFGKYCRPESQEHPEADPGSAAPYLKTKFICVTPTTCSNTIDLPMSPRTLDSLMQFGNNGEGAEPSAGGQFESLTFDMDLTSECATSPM
Chain of Tyrosine-protein kinase JAK1 (Mus musculus) (P52332 whole entry): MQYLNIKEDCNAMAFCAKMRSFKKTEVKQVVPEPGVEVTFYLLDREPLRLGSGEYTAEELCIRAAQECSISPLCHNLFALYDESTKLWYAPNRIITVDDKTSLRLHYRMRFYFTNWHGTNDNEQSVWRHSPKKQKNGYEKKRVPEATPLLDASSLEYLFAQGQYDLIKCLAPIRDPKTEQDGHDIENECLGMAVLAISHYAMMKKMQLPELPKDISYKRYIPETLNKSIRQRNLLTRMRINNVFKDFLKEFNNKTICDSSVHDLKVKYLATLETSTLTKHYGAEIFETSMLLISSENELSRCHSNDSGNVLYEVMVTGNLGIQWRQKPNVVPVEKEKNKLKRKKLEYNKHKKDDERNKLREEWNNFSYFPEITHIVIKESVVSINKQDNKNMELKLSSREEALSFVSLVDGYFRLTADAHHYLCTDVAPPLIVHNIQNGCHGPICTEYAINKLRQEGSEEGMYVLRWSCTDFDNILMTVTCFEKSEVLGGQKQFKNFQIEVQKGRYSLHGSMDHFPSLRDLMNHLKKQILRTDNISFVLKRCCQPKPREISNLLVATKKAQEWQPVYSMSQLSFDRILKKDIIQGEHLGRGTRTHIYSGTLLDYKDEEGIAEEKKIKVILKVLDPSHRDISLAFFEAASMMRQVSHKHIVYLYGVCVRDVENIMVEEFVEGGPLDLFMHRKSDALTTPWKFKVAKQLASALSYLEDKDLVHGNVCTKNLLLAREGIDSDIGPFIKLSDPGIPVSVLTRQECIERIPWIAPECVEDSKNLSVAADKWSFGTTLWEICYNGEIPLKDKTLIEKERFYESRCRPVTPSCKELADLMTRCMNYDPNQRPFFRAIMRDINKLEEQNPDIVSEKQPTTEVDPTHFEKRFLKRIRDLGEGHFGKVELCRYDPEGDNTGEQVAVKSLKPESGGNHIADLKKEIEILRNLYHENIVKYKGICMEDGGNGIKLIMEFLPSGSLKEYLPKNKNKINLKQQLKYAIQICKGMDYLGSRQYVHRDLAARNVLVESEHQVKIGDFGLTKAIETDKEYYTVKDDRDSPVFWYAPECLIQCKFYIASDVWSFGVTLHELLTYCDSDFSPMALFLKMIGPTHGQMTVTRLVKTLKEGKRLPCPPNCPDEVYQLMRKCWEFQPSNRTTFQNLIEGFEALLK

As for `CC(C)=CCOc1c2occc2cc2ccc(=O)oc12` [PENTOSALEN], the fold change (FC) is 2.2 in data set [1]; 2.5 in data set [12]; 1.8 in data set [14]; 2.2 in data set [15]; 0.9 in [16]; 1.2 in [17]. Also, the fold change (FC) was 1 in data set [19] and 0.7 in data set [22]. Moreover, the inhibition entry in data set [2] is “Dose-dependent effect”. The Activity result in [3] was “Dose-dependent effect”; in [4] it was “Non-Toxic”; in [6], “Dose-dependent effect”; in data set [7], “Dose-dependent effect”; in data set [9] it was “Non-Toxic”; in data set [11], “Dose-dependent effect”. In addition, in data set [21], the Activity entry was “Non-Toxic”. Moreover, the result in data set [5], in data set [8], in data set [10], in [13], in data set [18] and in data set [20] was Active.
